# Data reported in ChEMBL document CHEMBL2417509, “Synthesis and biological evaluation of prodigiosene conjugates of porphyrin, estrone and 4-hydroxytamoxifen” (2013).
# The source made the active and inactive calls. The calls are words filed in the database; no cut-off is given here.
# Test system: MDA-MB-231
# Assay: Cytotoxicity against human ER negative MDA-MB-231 cells assessed as cell viability at 1 uM after 72 hrs by MTT assay
# Type: functional, cell-based
# Summary of the method: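 Lines kept in DMEM with 10% fetal bovine serum and 1% penicillin/streptomycin at 37 °C, 5% CO2. Compound applied at 1 µM for 72 h, then standard MTT reduction read-out. Viability given as mean percentage of formazan formed by treated cells relative to mock-treated cells (0.1% DMSO). Run in quadruplicate, standard error, Student's t-test.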
compound,measurement,value
COc1cc(-c2ccc[nH]2)[nH]c1/C=C1\N=C(C)C(C(=O)CCC(=O)Oc2ccc3c(c2)CC[C@@H]2[C@@H]3CC[C@]3(C)C(=O)CC[C@@H]23)=C1C,Activity,Active
